Columns and labels:
[1] = Binding affinity to HIV1 full length gp120 by isothermal titration calorimetric assay; parameters: species or system Human immunodeficiency virus 1
Procedure, shortened: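 ITC titration of full-length monomeric gp120 with ligand at 25 °C.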

[2] = system: Human immunodeficiency virus 1; experiment: Activation of HIV1 isolate YU2 infectivity in CD4 negative dog CF2Th cells expressing CCR5 by luciferase reporter gene assay relative to TS-2-224; assay type: organism-based; conditions: human immunodeficiency virus 1, cf2th
[3] = Inhibition of HIV1 isolate YU2 gp120 binding to human CD4 expressed in dog CF2Th cells coexpressing CCR5 after 2 to 4 hrs by luciferase reporter gene assay; assay type: cell-based, Human immunodeficiency virus type 1 (isolate YU2)
Procedure, shortened: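 HIV-1 YU2 infection of Cf2Th cells expressing CD4 and CCR5; the IC50 is for inhibition of viral entry.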

[4] = Inhibition of AMLV gp120 binding to human CD4 expressed in canine CF2Th cells coexpressing CCR5 after 2 to 4 hrs by luciferase reporter gene assay; assay type: cell-based, Amphotropic murine leukemia virus
[5] = system: Human immunodeficiency virus 1; experiment: Activation of HIV1 isolate YU2 infectivity in CD4 negative dog CF2Th cells expressing CCR5 by luciferase reporter gene assay relative to NBD556; assay type: organism-based; conditions: human immunodeficiency virus 1, cf2th
Procedure, shortened: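 HIV-1 YU2 infection of CD4-negative Cf2Th-CCR5 cells; relative activation of viral infectivity is normalized to the reference CD4-mimetic agonist.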

[6] = system: Human immunodeficiency virus 1; experiment: Antiviral activity against 0.01 to 0.1 MOI HIV1 Env-pseudovirus Clade C infected in human TZM-bl cells after 30 mins by luciferase assay; assay type: functional, organism-based; conditions: Human immunodeficiency virus 1, Clade C, 0.5 h
Procedure, shortened: (§1)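 Neutralization breadth is tested against a panel of 42 diverse Tier 2 clade B and C Env-pseudoviruses. IC50 values are summarized as geometric mean titers for the sensitive strains.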

[7] = system: Human immunodeficiency virus 1; experiment: Antiviral activity against 0.01 to 0.1 MOI HIV1 Env-pseudovirus Clade B infected in human TZM-bl cells after 30 mins by luciferase assay; assay type: functional, organism-based; conditions: Human immunodeficiency virus 1, Clade B, 0.5 h; procedure, shortened: as §1

Row | SMILES | Kd [1] [µM] | fold change (FC) [2] | IC50 [3] [µM] | IC50 [4] [µM] | fold change (FC) [5] | IC50 [6] [µM] | IC50 [7] [µM]
1 | N=C(N)N[C@H]1Cc2ccccc2[C@@H]1NC(=O)C(=O)Nc1ccc(Cl)c(F)c1.O=CO | 0.25 | 0.1 | 22.9 | > 100 |  |  | 
2 | N=C(N)NCC[C@H]1Cc2ccccc2[C@@H]1NC(=O)C(=O)Nc1ccc(Cl)c(F)c1.O=CO | 0.34 |  | 28.2 | > 100 | 0.17 |  | 
3 | N=C(N)NCC1Cc2ccccc2C1NC(=O)C(=O)Nc1ccc(Cl)c(F)c1 (racemic) |  |  | 10.3 |  |  |  | 
4 | N=C(N)NCC[C@@H]1Cc2ccccc2[C@H]1NC(=O)C(=O)Nc1ccc(Cl)c(F)c1.O=CO | 2 |  | 68.5 | > 100 | 0 |  | 
5 | N=C(N)NC[C@H]1Cc2ccccc2[C@@H]1NC(=O)C(=O)Nc1ccc(Cl)c(F)c1.O=CO | 0.11 |  | 2.3 | > 100 | 0 | 14 | 1.7
6 | N=C(N)N[C@@H]1Cc2ccccc2[C@H]1NC(=O)C(=O)Nc1ccc(Cl)c(F)c1.O=CO | 0.3 | 0 | 21.3 | > 100 |  |  | 
7 | N=C(N)NC[C@@H]1Cc2ccccc2[C@H]1NC(=O)C(=O)Nc1ccc(Cl)c(F)c1.O=CO | 6.2 |  | 37.9 | > 100 | 0.11 |  | 
